# Most compounds without a hit are left out; they make up all but 4% or so of the library.
# Arrestin-AP2 inh: blocks beta-arrestin peptide binding to AP2 adaptin; FITC-arrestin peptide / GST-AP2 beads, flow cytometry; AP2 beta2 appendage carries R879A mutation; inhibition, % at 10 µM; 340,000 tested, 0.31% active; AID 504490;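 active means inhibition above a set limit, near 3 SD of compounds lacking own fluorescence, cut at about 54% in these data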;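 further: plate controls were DMSO wells for no effect and 5 µM unlabelled arrestin peptide for full effect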
#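 System: GST-tagged AP2 beta2-adaptin appendage (R879A) on 4 µm glutathione beads / Reagent: FITC-arrestin peptide, 50 nM / Detection: HyperCyt-sampled flow cytometry, FL1 channel, ex 488/em 535 nm / Timing: 12 min plus 1 h, RT / Buffer or medium: PBS plus Tween 20 (0.05%) and BSA (0.1%)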
# SENP1 inh: blocks the human SENP1 SUMO protease catalytic domain; inhibition, % at 10 µM; recombinant SENP1 catalytic domain, CyPet-SUMO1-YPet FRET cleavage; 360,000 tested, 0.21% active; Q9P0U3;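 active means inhibition at least 30% at 10 µM, raw YFP signal under a set limit, fluorescence ratio 0.5 to 1.5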;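 further: 0% = enzyme with DMSO and 100% = no enzyme wells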
# Target sequence (Q9P0U3 419-644 limits assumed): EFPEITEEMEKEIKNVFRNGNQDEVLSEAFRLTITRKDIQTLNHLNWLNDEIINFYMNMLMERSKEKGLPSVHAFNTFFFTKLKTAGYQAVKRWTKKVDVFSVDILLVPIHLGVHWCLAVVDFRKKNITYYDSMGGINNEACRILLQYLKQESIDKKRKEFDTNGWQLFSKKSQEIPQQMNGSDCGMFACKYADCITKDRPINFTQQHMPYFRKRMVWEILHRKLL
#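 Material – human SENP1 catalytic domain · Input – SENP1 enzyme, 20 pM final · Compound dosing – single concentration of 10 µM compound, 0.5% DMSO final · Timing – enzyme reaction for 50 min at room temperature, dark · Measured by – FRET fluorescence in CFP and YFP emission channels · Control set – no-enzyme wells low, DMSO-plus-enzyme wells high control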
# GRIN3A LBD mod: modulators (binders) of human NR3A ligand-binding domain; NR3A LBD differential scanning fluorimetry, Tm shift; 0% = protein alone, 100% = glycine-bound protein; Tm shift relative to glycine control, % at 25 µM; 340,000 tested, 2.5% active;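 active means melting temperature shift of at least 10% of the positive control shift, at one fixed dose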
# Cardio protect: modulators protecting cardiomyocytes from myocardial damage; H9c2 cardiomyocytes, H2O2 injury protection, ATPLite, 2 h; protection from H2O2 cell death, % at 20 µM; 360,000 tested, 0.63% active; AID 588492;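 active means compounds giving at least 50% protection of heart cells from peroxide-induced death in the single-dose screen, raw or plate-pattern-corrected value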;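 further: 0% = DMSO wells with peroxide and 100% = DMSO wells without peroxide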
# iPSC survival up: enhancers of human iPSC single-cell survival; survival enhancement, % at 20 µM; 360,000 tested, 0.044% active; hiPSC single-cell survival, ATPlite luminescence; 100% = ROCK inhibitor wells, 0% = DMSO; in the data active means survival enhancement above about 18%;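 further: cells exposed to compounds for 16 hours before the ATP read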
# FAS TE block: blocks the thioesterase domain of human fatty acid synthase; P49327; recombinant FAS-TE, OMFH fluorogenic substrate, fluorescence endpoint; inhibition, % at 15 µM; 360,000 tested, 0.67% active; AID 602261;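 active means compounds whose normalised, plate-corrected inhibition of enzyme fluorescence in the single-dose primary screen is 50% or more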;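 further: 0% = DMSO with enzyme and 100% = substrate without enzyme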
# FAS-TE inh conf: FAS thioesterase (human) inhibition, confirmation | recombinant FAS-TE, OMFH fluorogenic substrate, fluorescence | inhibition, % at 15 µM | 2,300 tested, 45% active | shares compounds with FAS TE block;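 active means compounds inhibiting the enzyme by at least 50% at 15 µM in any one of the replicates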;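 further: 0% = enzyme with DMSO only and 100% = wells lacking enzyme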
# An asterisk follows results filed as active; / = no result given.
SMILES,Arrestin-AP2 inh,SENP1 inh,GRIN3A LBD mod,Cardio protect,iPSC survival up,FAS TE block,FAS-TE inh conf
O=C([C@H]1O[C@@H](n2ccc(=O)[nH]c2=O)[C@H](O)[C@@H]1O)N1CCN(Cc2ccccn2)CC1,/,-1,/,/,0,-11,/
CN1C(=S)SC(N2OC3C(=O)N(c4ccccc4)C(=O)C3C2c2ccc(Cl)cc2)C1(C)C (centres undefined),-3,1,0,3,1,69*,35
CCN(CC)C(=O)C1CCCN(c2ccc([N+](=O)[O-])cc2/C=N/NC(=O)c2cccc(Br)c2)C1 (centres undefined),-1,-14,-5,22,-4,86*,17
CS(=O)(=O)N1Cc2cc(C(=O)NCC3CC3)nc(-c3cccc(-c4cccnc4)c3)c2[C@H]1CCO,/,1,/,/,0,-10,/
S=C(NCCc1ccccc1)Nc1ccccc1Cl,0,-1,1,-7,0,-5,/
Cc1c(Cl)cccc1N1C(=O)C(N2C(=O)c3cccc([N+](=O)[O-])c3C2=O)C1c1cccs1 (centres undefined),4,-3,-5,-4,-2,63*,35
c1ccc(N/N=C(\Cc2ncc[nH]2)c2ccccc2)cc1,7,-11,-2,-5,0,3,/
C[C@H](CO)N1C[C@H](C)[C@@H](CN(C)C(=O)NC2CCCCC2)Oc2c(NC(=O)Nc3ccccc3)cccc2C1=O,/,1,-10,14,3,66*,77*
C[C@@H]1CCCCO[C@H](CN(C)C(=O)Nc2ccc3c(c2)OCO3)[C@@H](C)CN([C@H](C)CO)C(=O)c2cc(NS(=O)(=O)c3ccc(F)cc3)ccc2O1,/,0,/,6,2,0,/
COc1ccc(C(=O)N/C(=C\c2ccccc2)C(=O)Nc2cccc(C(=O)O)c2)cc1,-11,-2,-1,-1,2,-5,/
O=C(COC(=O)c1cc([N+](=O)[O-])ccc1N1CCOCC1)c1ccc(Br)cc1,0,-2,2,2,0,63*,7
COc1ccc(NC(=O)CSc2nnc3n2CCCCC3)cc1OC,/,4,/,-1,1,-4,/
O=C(Nc1nc(-c2ccc(F)c(F)c2)cs1)c1cc([N+](=O)[O-])ccc1N1CCOCC1,-3,0,-2,12,-3,55*,29
O=C(Nc1ccc(F)cc1)Nc1ccc(Oc2ncnc3cc(Cl)ccc23)nc1,-2,1,3,1,0,-1,/
COC(=O)NCC(c1ccco1)N1CCN(c2ccc(OC)cc2)CC1 (centres undefined),-7,0,2,3,0,-5,/
O=C(CC[C@H]1O[C@@H](n2ccc(=O)[nH]c2=O)[C@H](O)[C@@H]1O)NCCc1c[nH]c2ccccc12,/,-4,/,8,-3,-8,/
Cc1ccc(C(=O)NCCNc2ncc(C(F)(F)F)cc2Cl)cc1[N+](=O)[O-],-4,-1,-2,-5,0,55*,60*
O=C(CN1C(=O)NC(Cc2c[nH]c3ccccc23)C1=O)NCCc1ccccc1 (centres undefined),-7,0,-1,0,2,-4,/
COc1ccc([C@H]2/C=C\CN(S(=O)(=O)c3cccc4cccnc34)[C@@H](C)C(=O)N2Cc2ccc(F)cc2)cc1,9,0,-2,-2,-3,78*,6
COc1ccc2nc(-c3ccccn3)[nH]c2c1,-7,-2,-2,-13,-1,-3,/
COc1cccc(-c2cc(C(=O)Nc3ccc([N+](=O)[O-])cn3)c3ccccc3n2)c1,1,-1,-1,1,-1,52*,8
CCOc1ccc(/C=N/Nc2nc(N3CCCC3)nc(N3CCCC3)n2)cc1OC,23,4,-1,30,-1,0,/
COc1cc(/C=C/C(=O)Nc2ccc(N3CCCCC3)c(S(=O)(=O)Nc3ccccc3Cl)c2)cc(OC)c1OC,-3,1,2,0,2,58*,12
CCOc1ccc(N(CC(=O)N/N=C/c2ccccn2)S(=O)(=O)c2ccc(Cl)cc2)cc1,-25,-3,-12,56*,0,61*,66*
C=C[C@@H]1c2ccccc2N(S(=O)(=O)c2ccc(C)cc2)[C@H](c2ccc(OC(C)=O)cc2)C1(C#N)C#N,10,1,-3,4,0,62*,14
SMILES,Arrestin-AP2 inh,SENP1 inh,GRIN3A LBD mod,Cardio protect,iPSC survival up,FAS TE block,FAS-TE inh conf
CCCNC(=O)c1nnsc1S(=O)(=O)c1ccc(Cl)cc1,17,1,-2,-20,-5,53*,70*
COc1cc(/C=N/NC(=O)c2ccc3ccccc3c2)ccc1Oc1ccc([N+](=O)[O-])cn1,10,2,3,-2,-2,52*,12
CCOC(=O)C1CCCN(S(=O)(=O)c2ccc3c(c2)CC(C)N3C(=O)C2CC2)C1 (centres undefined),-1,0,-1,-6,0,8,/
O=C(NNC(=S)Nc1cccc(C(F)(F)F)c1)c1ccccc1Cl,2,3,0,-13,2,1,/
C[C@@]12C(=O)N(Cc3ccc(F)cc3)CC(=O)N1[C@H]1c3cc(Cl)ccc3OC[C@@H]1[C@@H]2c1ccccc1,6,-8,-7,-3,-3,84*,37
COc1cc(-c2csc(C)n2)ccc1O,1,0,0,-1,2,-8,/
CCc1ccc([C@H]2[C@@H]3C(=O)C[C@@H]4C(=O)N(Cc5ccccc5)C(=O)[C@@H]4[C@@H]3CN2S(=O)(=O)c2ccc(C)cc2)cc1,/,-27,/,3,-1,59*,12
CC(=O)Nc1cc(-c2ccc(N3CCN(C)CC3)cc2)cn2c(-c3ccc(S(C)(=O)=O)cc3)cnc12,/,22,/,32,-4,-5,/
CCCCn1c(=NC(=O)c2ccco2)c(C(=O)OCC)cc2c(=O)n3cccc(C)c3nc21,6,-32,-2,-14,1,56*,27
O=C(NCc1ccccc1)/C(=C/c1cccc([N+](=O)[O-])c1)NC(=O)c1ccco1,16,-2,1,4,0,69*,79*
CCc1nc2c(OCCc3cccc(OC)c3)cccn2c1N(C=O)Cc1ccc(OC)cc1,/,-14,/,-3,0,3,/
CCN1C(=O)/C(=C/C=C2/Sc3ccc4ccccc4c3N2CCO)SC1=S,4,7,-12,6,0,-4,/
CC(C)C(=O)Nc1cccc(-c2nc3ncccc3o2)c1,1,0,-1,10,2,-2,/
Cc1ccc(Nc2nnc(-c3ccc(N4CCOCC4)c([N+](=O)[O-])c3)c3ccccc23)cc1,1,-1,-4,7,-3,64*,13
COc1ccc(NC(=O)Nc2ccc3c(c2)C(=O)N([C@H](C)CO)C[C@H](C)[C@@H](CN(C)Cc2ccc(Cl)c(Cl)c2)OCCCC[C@@H](C)O3)cc1,/,0,/,-11,1,62*,8

# Assay outcomes (PubChem BioAssay)
